Measured values collected from several papers.
CDK4: Cyclin-dependent kinase 4 (CDK4, Homo sapiens, UniProt P11802)
CDK4 with cyclin D3: Cyclin-dependent kinase 4, with cyclin D3 (CDK4, Homo sapiens, UniProt P11802)
CDK4 with cyclin D1: Cyclin-dependent kinase 4, with cyclin D1 (CDK4, Homo sapiens, UniProt P11802)

SMILES | target | observed | mode | technique | concentration | quantity | value
CN(C)c1nccc(-c2cnc3ncccn23)n1 | CDK4 | binding |  |  | 1 µM | remaining binding | 71%
Cc1cc(NC(=O)c2cccc3cc(-c4cccc5[nH]nc(N)c45)ccc23)ccc1F | CDK4 with cyclin D3 | enzyme activity | inhibitor |  | 0.1 µM | activity vs control | 89%
Cc1sc(C(=O)NC2COC2)cc1-n1cc(NC(=O)Nc2c(F)cccc2Cl)cn1 | CDK4 with cyclin D1 | enzyme activity | inhibitor |  | 10 µM | remaining activity | 78%
COc1ccc(C(=O)[C@H]2Cc3c(cc([N+](=O)[O-])cc3[N+](=O)[O-])[C@H](O)[C@]23C(=O)Nc2ccccc23)cc1 | CDK4 | cell-free assay | inhibitor | TR-FRET | 1 µM | inhibition | 18.4%
O=C(Nc1cnn(-c2csc(C(=O)NC3COC3)c2)c1)Nc1ccccc1Cl | CDK4 with cyclin D3 | enzyme activity | inhibitor |  | 5 µM | remaining activity | 98.2%
O=C(c1ccc(Cl)c(Cl)c1)[C@H]1Cc2c(cc([N+](=O)[O-])cc2[N+](=O)[O-])[C@@H](O)[C@@]12C(=O)Nc1ccccc12 | CDK4 | cell-free assay | inhibitor | TR-FRET | 1 µM | inhibition | 35.6%
CC(C)(O)[C@H]1CC[C@H](Nc2ccc3ncc(-c4cccc(C(F)(F)F)c4)n3n2)CC1 | CDK4 with cyclin D3 | enzyme activity | inhibitor |  | 1 µM | remaining activity | 106%
CN(c1nccc(-c2cnn3ncccc23)n1)C1CC1 | CDK4 with cyclin D1 | binding |  |  | 1 µM | remaining binding | 100%
CC(C)(C)c1nc2c(s1)c1nc(N)ncc1c1ccc(NS(=O)(=O)c3c(F)cccc3F)c(F)c12 | CDK4 with cyclin D3 | enzyme activity | inhibitor | radiometric | 1 µM | remaining activity | 100%
Oc1cccc(-c2nc(N3CCOCC3)c3oc4ncccc4c3n2)c1 | CDK4 with cyclin D3 | cell-free assay |  |  | 0.5 µM | remaining signal | 92.5%
CCC(=N\O)/C(C)=C/c1ccc(F)cc1 | CDK4 with cyclin D3 | cell-free assay |  | competition with immobilised ligand | 1 µM | remaining binding | 74%
COc1ccnn2ncc(-c3ccnc(N(C)C)n3)c12 | CDK4 with cyclin D3 | binding |  |  | 1 µM | remaining binding | 69%
O=C1Nc2ccc(Cl)cc2C1=Cc1cc(Cl)c(O)c(Cl)c1 | CDK4 with cyclin D3 | cell-free assay |  |  | 0.5 µM | remaining signal | 94.8%
O=C(Nc1cnn(-c2csc(C(=O)NC3COC3)c2)c1)Nc1c(F)cccc1Cl | CDK4 with cyclin D1 | enzyme activity | inhibitor |  | 5 µM | remaining activity | 90.3%
O=C(c1ccccc1F)[C@H]1Cc2c(cc([N+](=O)[O-])cc2[N+](=O)[O-])[C@@H](O)[C@@]12C(=O)Nc1ccccc12 | CDK4 | cell-free assay | inhibitor | TR-FRET | 1 µM | inhibition | 38.9%
CC1=C(C#N)C(c2ccc3c(c2)c(NC(=O)c2ccccc2C)nn3C)C(C#N)=C(C)N1 | CDK4 with cyclin D3 | cell-free assay |  | competition with immobilised ligand | 1 µM | remaining binding | 79%
O=C(c1ccc(F)cc1)[C@H]1Cc2c(cc([N+](=O)[O-])cc2[N+](=O)[O-])[C@H](O)[C@]12C(=O)Nc1ccccc12 | CDK4 | cell-free assay | inhibitor | TR-FRET | 1 µM | inhibition | 23.2%
COc1cccc(CNC(=O)c2nc3scc(COCc4ccc(C(=O)O)cc4)c3c(=O)[nH]2)c1 | CDK4 with cyclin D3 | cell-free assay |  | competition with immobilised ligand | 1 µM | remaining binding | 91.1%
CS(=O)(=O)CCNCc1ccc(-c2ccc3ncnc(Nc4ccc(OCc5cccc(F)c5)c(Cl)c4)c3c2)o1 | CDK4 with cyclin D3 | cell-free assay |  |  | 0.5 µM | remaining signal | 104%
C[C@H]1CCN(c2nccc(-c3cnn4ncccc34)n2)C1 | CDK4 with cyclin D1 | binding |  |  | 1 µM | remaining binding | 80%

SMILES | target | observed | mode | technique | concentration | quantity | value
COc1ccc(OC)c2c(=S)c3ccccc3[nH]c12 | CDK4 with cyclin D1 | cell-free assay |  |  | 0.5 µM | remaining signal | 93.5%
Cc1ccc(NC(=O)c2ccc(C)c(C(F)(F)F)c2)cc1C#Cc1nn(C2CCC(O)CC2)c2ncnc(N)c12 (stereo not drawn) | CDK4 with cyclin D3 | cell-free assay |  |  | 10 µM | remaining signal | 86%
CCCCN(CCCC)C(=O)CN1C[C@@H](c2cc(OC)c3c(c2)OCO3)[C@H](C(=O)O)[C@H]1CC(C)(C)CCC | CDK4 with cyclin D3 | cell-free assay |  | competition with immobilised ligand | 1 µM | remaining binding | 92.7%
CN(CCCC(F)(F)F)c1nccc(-c2cnn3ncccc23)n1 | CDK4 | binding |  |  | 1 µM | remaining binding | 100%
Cc1nccc(COC(=O)N2C[C@@H]3[C@@H](CNC(=O)c4ccc5[nH]nnc5c4)[C@@H]3C2)n1 | CDK4 with cyclin D1 | cell-free assay |  | competition with immobilised ligand | 1 µM | remaining binding | 90%
O=C1NC(=O)c2cc(Nc3ccc(F)cc3)c(Nc3ccc(F)cc3)cc21 | CDK4 with cyclin D1 | cell-free assay |  |  | 0.5 µM | remaining signal | 101%
CC1CCCN1c1nccc(-c2cnn3ncccc23)n1 (stereo not drawn) | CDK4 | binding |  |  | 1 µM | remaining binding | 100%
CO[C@@H](C)c1c(Nc2ccc([C@@H](N(C)C(=O)C3CCS(=O)(=O)CC3)C(F)(F)F)cc2)cnc2cc(Cl)nn12 | CDK4 with cyclin D1 | cell-free assay |  | competition with immobilised ligand | 1 µM | remaining binding | 100%
CCN(CC)CCNC(=O)c1c(C)[nH]c(/C=C2\C(=O)Nc3ccc(F)cc32)c1C | CDK4 with cyclin D3 | cell-free assay |  |  | 0.5 µM | remaining signal | 93%
Cc1ccc(C(=O)NCc2ccsc2)cc1C#Cc1cn(C(C)C)c2ncnc(N)c12 | CDK4 with cyclin D3 | enzyme activity | inhibitor |  | 1 µM | activity vs control | 92%
N#CCCc1ccc2c(c1)-c1[nH]c3ccc([N+](=O)[O-])cc3c1CC(=O)N2 | CDK4 with cyclin D3 | cell-free assay |  |  | 0.5 µM | remaining signal | 25.9%
CN1CCN(c2cnc3c(C4CCN(C(=O)c5ccc(OC(F)(F)F)cc5N)CC4)ncnc3c2)CC1 | CDK4 | cell-free assay |  | competition with immobilised ligand | 1 µM | remaining binding | 100%
COc1cc2c(cc1OC)-c1[nH]nc(Nc3cccc(F)c3)c1C2 | CDK4 with cyclin D3 | cell-free assay |  |  | 0.5 µM | remaining signal | 95.4%
O=C(c1ccc(Br)cc1)[C@H]1Cc2c(cc([N+](=O)[O-])cc2[N+](=O)[O-])[C@H](O)[C@]12C(=O)Nc1ccccc12 | CDK4 | cell-free assay | inhibitor | TR-FRET | 1 µM | inhibition | 18.6%
Nc1ncnc2occ(-c3ccc(NC(=O)Nc4cc(C(F)(F)F)ccc4F)cc3)c12 | CDK4 with cyclin D3 | cell-free assay | inhibitor |  | 20 µM | remaining signal | 51%
CN1CC(Oc2cnc(C#N)cc2-c2ccn3nc(NC(=O)C4CC4)cc3c2)C1 | CDK4 with cyclin D3 | enzyme activity | inhibitor |  | 1 µM | inhibition | -9%
O=C(c1ccccc1)[C@H]1Cc2c(cc([N+](=O)[O-])cc2[N+](=O)[O-])[C@@H](O)[C@@]12C(=O)Nc1ccccc12 | CDK4 | cell-free assay | inhibitor | TR-FRET | 1 µM | inhibition | 39.5%
CC(=O)N1CCC(c2ccc(C(=O)NC(=N)N)cc2C(F)(F)F)CC1 | CDK4 | cell-free assay |  | competition with immobilised ligand | 1 µM | remaining binding | 100%
F[C@@H]1CCN(c2nccc(-c3cnn4ncccc34)n2)C1 | CDK4 with cyclin D1 | binding |  |  | 1 µM | remaining binding | 100%
